Drawing on ChEMBL document CHEMBL1121856, “Sulfur analogues of psychotomimetic agents. Monothio analogues of mescaline and isomescaline” (J Med Chem, 1981), this text covers Human potency and metabolised for 8 compounds.

The species named for one data set is Homo sapiens. The data set is described as follows: Compound was tested for the psychotropic effect in human (activity is expressed in mescaline unit). It is filed as functional. The gist of the method: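 Healthy adult volunteers (32–65 y, experienced with psychotropic drugs) received the hydrochloride orally. Dosing began at 2 mg and rose in small increments (1.6:1) at trials spaced about 1 week apart until an effective level was found. Mescaline units are the effective dose of mescaline divided by that of the compound, both determined in man. A "less than" value means no activity at doses that would give that MU.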

In data set [1] the target is T1, monoamine oxidase (bovine plasma amine oxidase) (Bos taurus, UniProt P21398+P56560).
T1 sequence (P56560 whole entry): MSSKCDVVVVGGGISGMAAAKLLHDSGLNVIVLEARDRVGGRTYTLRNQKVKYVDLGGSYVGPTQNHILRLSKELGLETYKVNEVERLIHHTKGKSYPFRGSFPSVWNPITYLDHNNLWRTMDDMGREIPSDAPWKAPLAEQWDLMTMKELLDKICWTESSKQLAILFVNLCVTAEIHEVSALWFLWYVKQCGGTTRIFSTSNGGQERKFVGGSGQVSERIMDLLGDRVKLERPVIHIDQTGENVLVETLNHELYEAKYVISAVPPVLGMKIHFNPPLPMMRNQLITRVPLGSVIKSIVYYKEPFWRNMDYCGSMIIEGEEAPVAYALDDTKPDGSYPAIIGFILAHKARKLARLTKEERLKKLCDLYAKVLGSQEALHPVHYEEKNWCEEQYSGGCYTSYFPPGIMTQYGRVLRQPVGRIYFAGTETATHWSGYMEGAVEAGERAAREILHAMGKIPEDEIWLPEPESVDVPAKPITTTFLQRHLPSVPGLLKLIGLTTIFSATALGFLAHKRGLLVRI
T1 sequence (P21398 whole entry): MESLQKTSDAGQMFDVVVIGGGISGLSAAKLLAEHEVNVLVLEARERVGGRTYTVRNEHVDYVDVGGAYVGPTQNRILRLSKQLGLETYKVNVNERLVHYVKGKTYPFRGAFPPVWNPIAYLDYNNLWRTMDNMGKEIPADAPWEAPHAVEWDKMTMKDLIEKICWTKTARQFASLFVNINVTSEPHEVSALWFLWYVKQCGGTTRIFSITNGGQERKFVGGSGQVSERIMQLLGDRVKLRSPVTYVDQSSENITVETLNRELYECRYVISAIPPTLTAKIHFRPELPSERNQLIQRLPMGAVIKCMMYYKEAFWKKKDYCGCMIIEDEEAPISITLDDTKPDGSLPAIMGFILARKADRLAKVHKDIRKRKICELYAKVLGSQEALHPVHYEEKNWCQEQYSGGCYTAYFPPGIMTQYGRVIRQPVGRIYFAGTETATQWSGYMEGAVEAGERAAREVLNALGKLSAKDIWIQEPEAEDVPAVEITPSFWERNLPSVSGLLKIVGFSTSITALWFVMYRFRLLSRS
The data set is described as follows: In vitro bovine plasma monoamine oxidase deamination without semicarbazide. It is filed as cell-free. The note with it: cattle, read-out: MAO deamination. The gist of the method:
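Amines at 50 μM in 0.1 M phosphate buffer, pH 7.4, with 0.01 unit bovine plasma MAO, no semicarbazide, in duplicate, 1 h at 37 °C. Stopped with 0.5 N NaOH, internal standard added, extracted into CH2Cl2. Remaining amine measured by GC (OV-101, 185 °C) as heptafluorobutyryl derivatives, quantitated by peak-height ratio against standards prepared without enzyme.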

For data set [2], the target named is T1, monoamine oxidase (bovine plasma amine oxidase). The data set is described as follows: In vitro bovine plasma monoamine oxidase deamination with semicarbazide. It is filed as cell-free. The note with it: cattle, with semicarbazide (concentration not stated), read-out: MAO deamination. An outline of the steps: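 Amines at 50 μM in 0.1 M phosphate buffer, pH 7.4, with 0.01 unit bovine plasma MAO and 50 μM semicarbazide, in duplicate, 1 h at 37 °C. Stopped with 0.5 N NaOH, internal standard added, extracted into CH2Cl2. Remaining amine measured by GC as heptafluorobutyryl derivatives, quantitated by peak-height ratio against enzyme-free standards.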

In the data set filed under Homo sapiens, `COc1ccc(CCN)c(OC)c1SC` yielded a Human potency below 2 MU. Further, the metabolised in data set [1] stood at 31%.

The compound `COc1ccc(CCN)cc1OC` showed a Human potency in the data set filed under Homo sapiens below 1 MU. In addition, the metabolised is 16% in data set [2] and 64% in data set [1].

Turning to `COc1c(CCN)ccc(SC)c1OC`, in the data set filed under Homo sapiens, the Human potency is below 2 MU. Besides, the metabolised in data set [1] was determined as 40%.

The compound `COc1cc(CCN)cc(SC)c1OC` showed a Human potency in the data set filed under Homo sapiens of 6 MU. The metabolised in data set [1] was 60%.

Take `COc1ccc(CCN)c(OC)c1OC`: the Human potency in the data set filed under Homo sapiens is below 1 MU. Also, the metabolised in data set [2] worked out at 4%; in data set [1], 55%.

In turn, `COc1cc(CCN)cc(OC)c1OC` [MESCALINE] showed a Human potency in the data set listed under Homo sapiens of 1 MU. Further, the figures for the metabolised in data set [2] and in data set [1] were 1% and 21%, respectively.

Take `COc1ccc(CCN)c(SC)c1OC`: the Human potency in the data set listed under Homo sapiens is recorded as below 2 MU. For the same compound, the metabolised in data set [2] was determined as 10%; in data set [1], 78%.

For the compound `COc1cc(CCN)cc(OC)c1SC`, the Human potency in the data set filed under Homo sapiens was 12 MU. The metabolised in data set [1] was determined as 56%.
